Reference: ChEMBL document CHEMBL1137607, “De novo discovery of serotonin N-acetyltransferase inhibitors” (J Med Chem, 2007)
One block for each molecule: values may come before it. Calls of active or inactive are those of the source. The rule behind the calls is not given here.

Experiments:
[1] = biological target: Serotonin N-acetyltransferase (Ovis aries) (UniProt Q29495); test: Inhibition of ovine AANAT in presence of Triton X-100 at 25 uM by spectrophotometric assay
[2] = biological target: Serotonin N-acetyltransferase (Ovis aries) (UniProt Q29495); test: Inhibition of ovine AANAT at 25 uM by spectrophotometric assay
[3] = biological target: Serotonin N-acetyltransferase (Ovis aries) (UniProt Q29495); test: Inhibition of ovine AANAT at 25 uM by alpha-KD-coupled spectrophotometric assay
[4] = biological target: Serotonin N-acetyltransferase (Ovis aries) (UniProt Q29495); test: Inhibition of ovine AANAT at 25 uM by radioactive assay
[5] = biological target: Serotonin N-acetyltransferase (Ovis aries) (UniProt Q29495); settings: at 100 µM
[6] = biological target: Serotonin N-acetyltransferase (Ovis aries) (UniProt Q29495); settings: at 100 µM; remark: listed apart in the source
[7] = biological target: Serotonin N-acetyltransferase (Ovis aries) (UniProt Q29495); settings: at 100 µM; remark: listed apart in the source
[8] = biological target: Serotonin N-acetyltransferase (Ovis aries) (UniProt Q29495); settings: at 100 µM; remark: listed apart in the source
[9] = biological target: T1, Serotonin N-acetyltransferase (Ovis aries, UniProt Q29495); test: Inhibition of ovine AANAT by spectrophotometric assay
[10] = biological target: T1, Serotonin N-acetyltransferase; test: Inhibition of ovine AANAT by TLC-based radioactive assay
[11] = biological target: Histone acetyltransferase KAT2B (Homo sapiens) (UniProt Q92831); test: Inhibition of PCAF HAT at 50 uM
How it was run: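 Radioactive HAT assay on purified PCAF HAT catalytic domain (10 nM), with histone H3 residues 1-20 (10 μM) as substrate, in 50 mM Tris-HCl pH 8.0, 1 mM DTT, 0.1 mM EDTA, 50 μg/mL BSA, 3.3% DMSO, 30 °C. Inhibitor tested at 0-50 μM. Started with 20 μM [14C]-AcCoA and quenched after 5 min. Gel separation, phosphorimaging against [14C]-BSA standard, no-enzyme background subtracted, duplicates.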

[12] = Inhibition of melatonin biosynthesis in rat pinealocytes; assay type: functional, cell-based
[13] = Toxicity in rat pinealocytes; assay type: cell-based; settings: in vitro

T1 sequence (Q29495 whole entry): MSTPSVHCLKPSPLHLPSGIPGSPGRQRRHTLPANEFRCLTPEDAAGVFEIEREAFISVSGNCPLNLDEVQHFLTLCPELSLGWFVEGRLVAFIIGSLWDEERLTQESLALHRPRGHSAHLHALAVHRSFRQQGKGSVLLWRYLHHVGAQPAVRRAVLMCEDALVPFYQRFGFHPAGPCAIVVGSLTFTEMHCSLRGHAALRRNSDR
Chain of Serotonin N-acetyltransferase (Ovis aries) (Q29495 whole entry): as above
Chain of Histone acetyltransferase KAT2B (Homo sapiens) (Q92831 whole entry, looked up, the tested form may be a part): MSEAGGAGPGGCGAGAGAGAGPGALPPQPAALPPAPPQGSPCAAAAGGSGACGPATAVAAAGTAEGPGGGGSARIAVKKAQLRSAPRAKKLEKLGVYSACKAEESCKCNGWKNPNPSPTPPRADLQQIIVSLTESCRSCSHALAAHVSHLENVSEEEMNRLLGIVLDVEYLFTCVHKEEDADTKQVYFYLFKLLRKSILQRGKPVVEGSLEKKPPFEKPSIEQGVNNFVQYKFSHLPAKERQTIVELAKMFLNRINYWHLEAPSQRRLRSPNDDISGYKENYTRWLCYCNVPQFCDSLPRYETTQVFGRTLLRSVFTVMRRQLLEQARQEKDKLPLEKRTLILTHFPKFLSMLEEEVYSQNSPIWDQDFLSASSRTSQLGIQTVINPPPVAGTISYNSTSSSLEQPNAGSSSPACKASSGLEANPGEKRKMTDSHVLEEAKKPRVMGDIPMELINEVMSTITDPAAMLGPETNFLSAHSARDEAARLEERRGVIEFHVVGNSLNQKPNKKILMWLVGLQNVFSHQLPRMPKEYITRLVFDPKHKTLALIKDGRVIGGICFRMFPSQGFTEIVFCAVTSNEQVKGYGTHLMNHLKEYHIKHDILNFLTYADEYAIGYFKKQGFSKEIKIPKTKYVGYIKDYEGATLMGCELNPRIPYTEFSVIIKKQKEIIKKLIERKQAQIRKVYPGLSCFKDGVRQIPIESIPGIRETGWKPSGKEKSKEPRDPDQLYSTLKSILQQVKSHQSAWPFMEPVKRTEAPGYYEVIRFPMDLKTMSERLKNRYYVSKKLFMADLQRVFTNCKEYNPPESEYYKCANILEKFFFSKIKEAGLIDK

SMILES: O=C(O)CCCN1C(=O)/C(=C2/C(=O)Nc3ccc(Br)cc32)SC1=S
- inhibition [1]: 41%
- inhibition [2]: 52%
- inhibition [3]: 21%

SMILES: CCc1ccc(/C=N/c2c(C)n(C)n(-c3ccccc3)c2=O)cc1
- inhibition [4]: 0%
- inhibition [1]: 61%
- inhibition [2]: 70%
- inhibition [3]: 47%

SMILES: O=C(CN1C(=O)C(C2SC(=S)N(CCS(=O)(=O)O)C2=O)c2ccccc21)Nc1ccccc1 (stereo not given)
- inhibition [5]: 80%
- inhibition [7]: 99%
- inhibition [6]: 99%
- inhibition [8]: 70%
- IC50 [9]: 15.8 µM

SMILES: COc1ccc(/N=N/c2ccc(S(=O)(=O)O)cc2)cc1
- inhibition [5]: 60%
- inhibition [6]: 65%
- inhibition [8]: 28%

SMILES: O=C(O)CCCCCN1C(=O)/C(=C2/C(=O)N(CC(=O)O)c3ccc(Br)cc32)SC1=S
- inhibition [1]: 55%
- inhibition [2]: 43%
- inhibition [3]: 11%

SMILES: Cc1ccc(CN2C(=O)C(C3SC(=S)N(CCS(=O)(=O)O)C3=O)c3ccccc32)cc1 (stereo not given)
- inhibition [5]: 98%
- inhibition [7]: 99%
- inhibition [6]: 84%
- inhibition [8]: 54%
- IC50 [9]: 25.2 µM

SMILES: CCOc1ccc(C(=O)CC(=O)Nc2ccc(S(=O)(=O)F)cc2)cc1OC
- inhibition [5]: 100%
- inhibition [7]: 31%
- inhibition [6]: 98%
- inhibition [8]: 79%

SMILES: CC(C)Oc1ccc(C(=O)CC(=O)Nc2ccc(S(=O)(=O)F)cc2)cc1
- inhibition [1]: 59%
- inhibition [2]: 43%
- inhibition [3]: 0%

SMILES: O=C(O)CCCCCN1C(=O)C(C2C(=O)N(Cc3ccc(F)cc3)c3ccccc32)SC1=S (stereo not given)
- inhibition [5]: 74%
- IC50 [10]: 11.1 µM
- Activity [11]: inactive
- inhibition [7]: 98%
- IC50 [12]: 100 µM
- inhibition [6]: 81%
- inhibition [8]: 66%
- IC50 [9]: 45.2 µM
- Activity [13]: Non-toxic

SMILES: COc1ccc(/C=N/c2ccc(CC(=O)O)cc2)cc1
- inhibition [5]: 30%
- inhibition [7]: 13%
- inhibition [6]: 41%
- inhibition [8]: 64%

Continued, values first:

- inhibition [5]: 24%
- inhibition [6]: 42%
SMILES: COC(=O)Nc1ccc(S(=O)(=O)Nc2cc(OC)nc(OC)n2)cc1

- inhibition [5]: 23%
- inhibition [6]: 50%
SMILES: O=C1CC(CC(=O)N/N=C/c2c(O)ccc3ccccc23)=NN1

- inhibition [5]: 83%
- inhibition [7]: 94%
- inhibition [6]: 100%
- inhibition [8]: 78%
- IC50 [9]: 52.9 µM
SMILES: O=C(O)CCCCCN1C(=O)C(C2C(=O)Nc3ccccc32)SC1=S (stereo not given)

- inhibition [5]: 11%
- inhibition [6]: 40%
SMILES: O=C(COc1ccc([N+](=O)[O-])cc1)N/N=C/c1ccccc1COc1ccccc1

- inhibition [4]: 0%
- inhibition [1]: 41%
- inhibition [2]: 52%
- inhibition [3]: 56%
SMILES: COc1ccc(NC(=O)CN2C(=O)/C(=C3\SCN(CCS(=O)(=O)O)C3=O)c3ccccc32)cc1

- inhibition [7]: 74%
- IC50 [9]: 402 µM
SMILES: O=C(O)COc1ccc(/C=N/NC(=O)c2ccc(OCc3ccccc3)cc2)cc1
